Experiment [1] concerns the target Prothrombin (Bos taurus, UniProt P00735). The experiment can be described thus: Inhibitory activity against bovine thrombin.
The nature of experiment [2]: The compound was evaluated for the dose to double the control plasma APTT value in the human plasma. It is filed as functional. In a few lines:
(§1)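 Human blood was anticoagulated with one-tenth volume 3.8% trisodium citrate and centrifuged at 1300g for 20 min to give platelet-poor plasma. Plasma was spiked with compound at 0 to about 150 μM. It was activated 5 min at 37 °C with bovine cephalin (ellagic acid) reagent, and clotting was started with 20 mM CaCl2. Clot time was read on a coagulometer. Concentration doubling APTT was read from a concentration–APTT plot.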

For experiment [3], the target named is T1, Prothrombin (Homo sapiens, UniProt P00734). Description: The compound was evaluated for the inhibitory activity against human thrombin. A digest of the protocol:
(§2)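 Human thrombin (0.0625 U/mL final) in 0.05 M TRIS-HCl pH 8.4 with S-2238, started by enzyme. Absorbance slope at 405 nm was read over 30 s. A range-finding run at about 0.01–100 μM was followed by substrate at 3.125–100 μM with at least two inhibitor levels plus vehicle. DMSO was below 0.5%. Ki = [i]/(Kp/Km − 1) from double-reciprocal plots.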

The nature of experiment [4]: The compound was evaluated for the dose to double the control plasma APTT value in the human plasma. It is filed as functional. A digest of the protocol:
as §1

Experiment [5] concerns the target T1, Prothrombin. Description: Inhibitory activity against human thrombin.
The target in experiment [6] is T1, Prothrombin. Description: The compound was evaluated for the inhibitory activity against human thrombin. A digest of the protocol:
as §2

The term pKi denotes the Ki on a negative log10 scale, so that one unit is a factor of ten. The low end stands for a high Ki, the high end for a low Ki.

SMILES strings stand for the structures. pKi: −log10 of the molar value.

For `CC1CNc2c(cccc2S(=O)(=O)NC(CCCN=C(N)N)C(=O)N2CCCC(O)C2)C1` (centres undefined), in experiment [1], the pKi is 6.44. Compound `CC(=O)NCCC1CCN(C(=O)C(CCCN=C(N)N)NS(=O)(=O)c2cccc3c2NCC(C)C3)CC1` (centres undefined) yielded an IC200 in experiment [2] of 1.8 µM. Further, the figures for the pKi in experiment [3] and in experiment [1] were 7.18 and 7.35, respectively. `CC1CNc2c(cccc2S(=O)(=O)NC(CCCN=C(N)N)C(=O)N2CCC(CCOC(=O)CCC(=O)O)CC2)C1` (centres undefined): the negative-log Ki (pKi) in experiment [1] was 7.47. Same read-out and setting: the value for `CC1CNc2c(cccc2S(=O)(=O)NC(CCCN=C(N)N)C(=O)N2CCCC2)C1` (centres undefined) was 6.10; that for `CC1CNc2c(cccc2S(=O)(=O)NC(CCCN=C(N)N)C(=O)N2CCC(O)CC2)C1` (centres undefined) was 5.29; that for `CC1CNc2c(cccc2S(=O)(=O)NC(CCCN=C(N)N)C(=O)N2CCCCC2CO)C1` (centres undefined) was 7.19.

In the case of `CC1CNc2c(cccc2S(=O)(=O)NC(CCCNC(=N)N)C(=O)N2CCC(CO)CC2)C1` (centres undefined), the pKi in experiment [1] is 7.19. On the same count and under the same terms, the value for `C[C@H]1CNc2c(cccc2S(=O)(=O)NC(CCCNC(=N)N)C(=O)N2CCC(CCO)CC2)C1` (some centres undefined) was 7.34; that for `CC1CNc2c(cccc2S(=O)(=O)NC(CCCN=C(N)N)C(=O)N2CCC(CCNC(=O)CCC(=O)O)CC2)C1` (centres undefined) was 6.19.

`CC1CNc2c(cccc2S(=O)(=O)NC(CCCN=C(N)N)C(=O)N2CCC[C@@H](CO)C2)C1` (some centres undefined) had a pKi in experiment [1] of 5.82.

For `CC(C)(c1ccccc1)c1cccc(S(=O)(=O)NC(CCCN=C(N)N)C(=O)N2CCC[C@H]2CO)c1` (some centres undefined), the pKi in experiment [1] is 5.54.

For `N=C(N)NCCCC(NS(=O)(=O)c1cccc2c1NCCC2)C(=O)N1CCC(CCO)CC1` (centres undefined), the pKi in experiment [1] is 6.31. For `CC(=O)NCCC1CCN(C(=O)C(CCCN=C(N)N)NS(=O)(=O)c2cccc3c2NCC(C)(C)C3)CC1` (centres undefined), in experiment [4], the IC200 turned out to be 2.15 µM. This compound gave a pKi in experiment [5] of 7.37. The compound `CC(C)(c1ccccc1)c1cccc(S(=O)(=O)NC(CCCNC(=N)N)C(=O)N2CCCC[C@H]2CO)c1` (some centres undefined) gave a negative-log Ki (pKi) in experiment [1] of 5.52. Still for that read-out and setting: the value for `CC1CNc2c(cccc2S(=O)(=O)NC(CCCN=C(N)N)C(=O)N2CCC(CC(=O)O)CC2)C1` (centres undefined) was 5.59. Compound `CC1(C)CNc2c(cc(Cl)cc2S(=O)(=O)NC(CCCN=C(N)N)C(=O)N2CCC(CCF)CC2)C1` (centres undefined) had an IC200 in experiment [4] of 3.25 µM. Also, in experiment [5], the negative-log Ki (pKi) is 8.18. Consider `CC1CNc2c(cccc2S(=O)(=O)NC(CCCN=C(N)N)C(=O)N2CCC(CCNC(=O)CCP(=O)(O)O)CC2)C1` (centres undefined), for which the pKi in experiment [1] is 4.45. `CCC1CCN(C(=O)C(CCCN=C(N)N)NS(=O)(=O)c2cccc3c2NCC(C)C3)CC1` (centres undefined): the IC200 in experiment [4] is 6.27 µM. In experiment [1], this compound showed a pKi of 7.57. Compound `CC1CNc2c(cccc2S(=O)(=O)NC(CCCNC(=N)N)C(=O)N2CCC(CCOC(=O)CCCC(=O)O)CC2)C1` (centres undefined) showed a negative logarithm of the Ki (pKi) in experiment [1] of 6.77. Take `CC1CNc2c(cccc2S(=O)(=O)NC(CCCN=C(N)N)C(=O)N2CCC(CCCl)CC2)C1` (centres undefined): the IC200 in experiment [4] was found to be 2.7 µM. Besides, the negative-log Ki (pKi) in experiment [3] is 7.96; in experiment [1], 7.72. In experiment [2], `CC1(C)CNc2c(cccc2S(=O)(=O)NC(CCCN=C(N)N)C(=O)N2CCC(CC(F)F)CC2)C1` (centres undefined) had an IC200 of 1.5 µM. Also, in experiment [5], the negative-log Ki (pKi) is 8.22.

In experiment [1], `CC1CNc2c(cccc2S(=O)(=O)NC(CCCN=C(N)N)C(=O)N2CCC(CCCCCCC(=O)O)CC2)C1` (centres undefined) showed a negative logarithm of the Ki (pKi) of 5.70. In the case of `CC1CNc2c(cccc2S(=O)(=O)NC(CCCN=C(N)N)C(=O)N2CCCC[C@H]2CO)C1` (some centres undefined), the pKi in experiment [1] was 7.64. On the same count and under the same terms, the value for `CC1CNc2c(cccc2S(=O)(=O)NC(CCCN=C(N)N)C(=O)N2CCC[C@H]2CO)C1` (some centres undefined) was 7.10; that for `CC1CNc2c(cccc2S(=O)(=O)NC(CCCNC(=N)N)C(=O)N2CCC(CCCO)CC2)C1` (centres undefined) was 6.73. Same read-out and setting: for `CC1CNc2c(cccc2S(=O)(=O)NC(CCCNC(=N)N)C(=O)N2CCC[C@@H](CCO)C2)C1` (some centres undefined) the value was 5.87. Consider `CC1(C)CNc2c(cc(Cl)cc2S(=O)(=O)NC(CCCN=C(N)N)C(=O)N2CCC(CC(F)F)CC2)C1` (centres undefined), for which, in experiment [2], the IC200 was 6 µM. Besides, the negative-log Ki (pKi) in experiment [5] was 7.92.

In turn, `CC1CNc2c(cccc2S(=O)(=O)NC(CCCNC(=N)N)C(=O)N2Cc3ccccc3CC2CO)C1` (centres undefined) had a pKi in experiment [1] of 6.05. As for `CC1CNc2c(cccc2S(=O)(=O)NC(CCCN=C(N)N)C(=O)N2CCC(CCC(=O)NCCC(=O)O)CC2)C1` (centres undefined), the negative logarithm of the Ki (pKi) was 6.51 in experiment [1] and 6.55 in experiment [6]. `CC1(C)CNc2c(cc(Cl)cc2S(=O)(=O)NC(CCCN=C(N)N)C(=O)N2CCC(CCOC(=O)C(C)(C)C)CC2)C1` (centres undefined) came in with an IC200 in experiment [4] of 8.5 µM. The compound further gave a pKi in experiment [1] of 7.25.

In turn, `CC(C)(c1ccccc1)c1cccc(S(=O)(=O)NC(CCCNC(=N)N)C(=O)N2CCc3ccccc3C2)c1` (centres undefined) had a pKi in experiment [1] of 7.31. With `CC1CNc2c(cccc2S(=O)(=O)NC(CCCNC(=N)N)C(=O)N2CCc3ccccc3C2)C1` (centres undefined), in experiment [1], the negative logarithm of the Ki (pKi) was 7.64. On the same count and under the same terms, the value for `CC1CNc2c(cccc2S(=O)(=O)NC(CCCN=C(N)N)C(=O)N2CCC(CCC(=O)O)CC2)C1` (centres undefined) was 4.74. The compound `CC1(C)CNc2c(cccc2S(=O)(=O)NC(CCCN=C(N)N)C(=O)N2CCC(CCF)CC2)C1` (centres undefined) displayed an IC200 in experiment [2] of 2.1 µM. This compound also gave a pKi in experiment [5] of 8.24. In experiment [1], `CC1CNc2c(cccc2S(=O)(=O)NC(CCCN=C(N)N)C(=O)N2CCC(CCO)CC2)C1` (centres undefined) gave a pKi of 7.28. On the same count and under the same terms, the value for `CC1CNc2c(cccc2S(=O)(=O)NC(CCCN=C(N)N)C(=O)N2CCC(CCOCCCC(=O)O)CC2)C1` (centres undefined) was 6.01; that for `CC1CNc2c(cccc2S(=O)(=O)NC(CCCN=C(N)N)C(=O)N2CCC(CCOC(=O)CC(=O)O)CC2)C1` (centres undefined) was 6.44.

The values are drawn from ChEMBL document CHEMBL1132465, “Design and synthesis of thrombin inhibitors: analogues of MD-805 with reduced stereogenicity and improved potency” (J Med Chem, 1999).
